Assays:
[1] = test system: L1210; assay: Concentration required to reduce 50% growth of L1210 cells in 48h; b=No inhibition at 7.5 uM; assay type: functional, cell-based, Mus musculus
How it was run: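 Murine leukaemia L1210 cells grown in vitro, with the metalloporphyrin derivatives dissolved in water. Growth was measured after 48 h against untreated controls. IC50 is the concentration that cuts the rate of cell multiplication by 50%. Values are the mean of two or three determinations, or of four independent experiments where a deviation is given.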

[2] = test system: Nucleic Acid; assay: DNA affinity constant to poly[d(A-T)]; assay type: nucleic-acid assay; conditions: Bos taurus
How it was run: (§1)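 Ethidium bromide displacement at 25 °C in 0.01 M cacodylate pH 7.0 with 10 mM NaCl, using 1.26 μM EB and 1 μM polynucleotide (poly[d(A-T)] or poly[d(G-C)]). Bound-EB fluorescence was read across varying drug concentrations. The concentration displacing 50% of EB came from nonlinear-regression fitting, and Kapp was derived from it by the Baguley method.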

[3] = test system: Nucleic Acid; assay: DNA affinity constant to poly[d(G-C)]; assay type: nucleic-acid assay; conditions: Bos taurus; how it was run: as §1
[4] = test system: L1210; assay: Concentration required to reduce 50% growth of L1210 cells in 48 hr; assay type: functional, cell-based, Mus musculus
How it was run: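 Murine leukemia L1210 cells grown in vitro with the derivatives, which were dissolved in water. Growth was scored after 48 h against untreated controls. IC50 is the concentration that cuts cell multiplication by 50%. Values are the mean of two or three determinations, or four independent experiments where a standard deviation is given.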

[5] = tested as the Zn salt or complex

For `CC(=O)[O-].CC(=O)[O-].CC(=O)[O-].CC(=O)[O-].COc1ccc2[nH]c3c(C)c4cc[n+](CCCCC(=O)Nc5ccc(-c6c7nc(c(-c8cc[n+](C)cc8)c8ccc([nH]8)c(-c8cc[n+](C)cc8)c8nc(c(-c9cc[n+](C)cc9)c9ccc6[nH]9)C=C8)C=C7)cc5)cc4c(C)c3c2c1.[Zn]`, the IC50 [1] was “No growth inhibition”, the K app [2, 5] was 2e+09 M⁻¹ and the K app [3, 5] was 1.9e+08 M⁻¹.
`COc1ccc2[nH]c3c(C)c4cc[n+](CCCCC(=O)O)cc4c(C)c3c2c1` gave a K app [2] of 2.5e+06 M⁻¹, a K app [3] of 4.9e+06 M⁻¹ and an IC50 ([4]; Mus musculus, L1210, 48 h) greater than 23000 nM.
Compound BLEOMYCIN has an IC50 ([4]; l1210) of 1700 nM.
